What is called pEC50 is −log10 of the EC50, conventionally taken in molar units. Usually pKi stands for −log10 of the Ki, conventionally taken in molar units. High values mean a low Ki, low ones a high Ki. By pIC50 is commonly meant the negative decadic logarithm of the IC50, by convention in mol/L.

Data on five molecules can be found in PMC3786410 (Bioorganic & medicinal chemistry, 2013).

pEC50, pIC50, pKi: −log10 of the molar value. Like-named read-outs stand apart in the source and are kept apart here.

For one test, the system named is CRE. The settings on record: ref PubChem AID 662; cited from earlier work.
Test [1] concerns CRE-bla parental cell line. Briefly: parental CRE-bla CHO cell line counterscreen assay. The test is classed as cell-based. The procedure, abridged: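 Counterscreen in the parental CRE-β-lactamase reporter CHO line without S1PR2, run alongside the S1PR2 assay. Hits were retested in triplicate at 5 micromolar and then tested in dose response.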
In general terms: A counterscreen serves to expose hits that act by an unwanted route or on another target.

The target of a further test is S1PR3 (Homo sapiens, UniProt Q99500). As to the kind of experiment: S1PR3 agonist assay. It counts as cell-based.
Test [2] addresses T1, S1PR2 (Homo sapiens, UniProt O95136). As to the kind of experiment: S1PR2 CRE-bla CHO reporter agonist assay. It counts as cell-based. The settings on record: for pEC50: read-out: EC50 S1PR2; for Emax: read-out: Max Activity (% of 1 μM S1P). The procedure, abridged: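 Stable CHO line carrying a CRE-driven β-lactamase reporter and expressing human S1PR2, run in 384-well format. […] For antagonist challenge, agonist dose responses were run with a reference S1PR2 antagonist at 10, 30 or 90 nM.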

The next test has as its target S1PR5 (Homo sapiens, UniProt Q9H228). As to the kind of experiment: S1PR5 agonist assay. It counts as cell-based.
In the next test the target is S1PR1 (Homo sapiens, UniProt P21453). Briefly: S1PR1 agonist assay. The test is classed as cell-based.
Another test deals with T2, S1PR4 (Homo sapiens, UniProt O95977).
T2 sequence (O95977 1-384): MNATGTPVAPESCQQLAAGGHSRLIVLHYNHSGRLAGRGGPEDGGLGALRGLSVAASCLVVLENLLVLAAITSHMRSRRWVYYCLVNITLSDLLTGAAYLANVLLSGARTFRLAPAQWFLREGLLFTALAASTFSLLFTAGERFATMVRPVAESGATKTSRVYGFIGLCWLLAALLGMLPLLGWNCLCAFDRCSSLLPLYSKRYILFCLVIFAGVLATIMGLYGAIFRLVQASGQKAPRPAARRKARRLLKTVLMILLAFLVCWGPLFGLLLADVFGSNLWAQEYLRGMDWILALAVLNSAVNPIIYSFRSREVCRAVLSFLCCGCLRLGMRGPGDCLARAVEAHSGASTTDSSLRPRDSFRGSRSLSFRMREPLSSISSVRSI
As to the kind of experiment: S1PR4 agonist assay. The test is classed as cell-based.

The next test addresses wild type S1PR2 (Homo sapiens, UniProt O95136). As to the kind of experiment: GloSensor cAMP assay, wild type S1PR2-eGFP Jump-In CHO cells. The test is classed as cell-based. For orientation: cAMP levels reflect the balance of adenylyl cyclase and phosphodiesterase activity.
Test [3] has as its target triple mutant S1PR2 (R108A, E109A and K269A) (Homo sapiens, UniProt O95136, E109A/K269A/R108A). Briefly: GloSensor cAMP assay, triple mutant S1PR2-eGFP Jump-In CHO cells. It counts as cell-based.
In test [4] the target is T1, S1PR2. As to the kind of experiment: JTE-013 inhibition of agonists in the S1PR2 CRE-bla assay. It counts as cell-based. The settings on record: linear regression of Schild plot, against S1P.
Test [5] addresses T1, S1PR2. Briefly: 33P-S1P radioligand competition binding assay. The conditions noted are these: read-out: IC50, displacement of radiolabeled S1P, S1PR2-CRE bla cells, 4°C. (In a radioligand displacement assay an active substance lowers the binding of a labelled ligand.)

T1 sequence (O95136 whole entry): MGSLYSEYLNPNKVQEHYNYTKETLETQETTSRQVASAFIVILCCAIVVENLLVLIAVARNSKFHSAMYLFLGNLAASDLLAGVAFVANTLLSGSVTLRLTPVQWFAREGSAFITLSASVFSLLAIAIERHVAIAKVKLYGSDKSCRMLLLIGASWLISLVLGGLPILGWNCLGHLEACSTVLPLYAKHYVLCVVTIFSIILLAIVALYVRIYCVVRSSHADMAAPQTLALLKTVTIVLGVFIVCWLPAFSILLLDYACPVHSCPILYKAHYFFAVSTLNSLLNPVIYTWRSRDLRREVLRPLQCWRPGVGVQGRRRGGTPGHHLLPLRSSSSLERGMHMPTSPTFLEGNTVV
Sequence of wild type S1PR2 (O95136 whole entry): as above
Sequence of S1PR1 (P21453 whole entry, species assumed): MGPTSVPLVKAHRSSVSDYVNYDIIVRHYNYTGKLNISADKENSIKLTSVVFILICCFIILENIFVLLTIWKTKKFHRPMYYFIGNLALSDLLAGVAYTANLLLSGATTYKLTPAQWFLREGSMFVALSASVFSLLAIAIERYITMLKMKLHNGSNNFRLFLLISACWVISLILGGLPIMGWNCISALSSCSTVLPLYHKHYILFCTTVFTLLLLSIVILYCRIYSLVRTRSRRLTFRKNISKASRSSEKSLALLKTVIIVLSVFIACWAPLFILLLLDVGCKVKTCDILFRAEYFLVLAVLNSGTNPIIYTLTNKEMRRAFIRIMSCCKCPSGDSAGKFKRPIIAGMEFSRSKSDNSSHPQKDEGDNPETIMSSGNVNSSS
Sequence of S1PR3 (Q99500 whole entry, species assumed): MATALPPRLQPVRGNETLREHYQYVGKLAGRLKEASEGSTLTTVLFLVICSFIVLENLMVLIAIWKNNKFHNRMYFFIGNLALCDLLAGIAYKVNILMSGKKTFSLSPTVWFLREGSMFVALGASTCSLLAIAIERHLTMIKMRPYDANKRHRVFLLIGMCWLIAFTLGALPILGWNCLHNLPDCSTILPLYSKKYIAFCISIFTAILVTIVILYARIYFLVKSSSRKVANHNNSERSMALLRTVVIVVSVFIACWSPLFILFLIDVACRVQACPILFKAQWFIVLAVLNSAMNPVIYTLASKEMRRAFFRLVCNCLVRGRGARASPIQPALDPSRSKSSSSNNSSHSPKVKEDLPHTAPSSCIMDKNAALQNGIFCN
Sequence of S1PR5 (Q9H228 whole entry, species assumed): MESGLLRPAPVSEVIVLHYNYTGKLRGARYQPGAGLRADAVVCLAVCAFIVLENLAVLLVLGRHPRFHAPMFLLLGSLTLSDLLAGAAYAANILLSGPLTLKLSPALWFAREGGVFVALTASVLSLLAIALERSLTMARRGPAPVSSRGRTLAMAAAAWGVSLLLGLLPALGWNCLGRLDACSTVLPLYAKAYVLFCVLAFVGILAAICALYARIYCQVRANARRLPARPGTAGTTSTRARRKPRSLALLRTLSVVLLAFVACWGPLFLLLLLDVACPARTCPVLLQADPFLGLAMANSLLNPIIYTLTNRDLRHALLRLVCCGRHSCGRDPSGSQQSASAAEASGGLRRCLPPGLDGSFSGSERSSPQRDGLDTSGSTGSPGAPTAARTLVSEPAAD
Sequence of triple mutant S1PR2 (R108A, E109A and K269A) (O95136 whole entry R108A/E109A/K269A): as the sequence (O95136 whole entry) above, with R108A, E109A, K269A counted along it

Consider `CCOC(=O)c1c(C)n(C)c2ccc(OCC(O)Cn3nc(C)cc3C)cc12` (stereo not drawn) [MLS000049871], for which the “activity in PubChem AID 662” value with CRE is listed as “active”. Moreover, the “activity in the CRE-bla counterscreen (in words)” value in test [1] was “inactive”.
Consider `Cc1ccc(Sc2ccc(C3SCCS3)cc2[N+](=O)[O-])cc1` [compound 3], for which, on S1PR3, the “activity in S1PR3 agonist assay” value is “inactive”. Also, the pEC50 on S1PR2 [2] (Table 2, purchased analogues of XAX-164) was 6.26. In addition, on S1PR2 [2] (Table 2), the Emax came out at 130%. Moreover, at S1PR5, the “activity in S1PR5 agonist assay” value was “inactive”. Further, at S1PR1, the “activity in S1PR1 agonist assay” value was “inactive”. Further, at S1PR4, the “activity in S1PR4 agonist assay” value was “inactive”.
`Cc1cc(C(=O)Cn2cc(C#N)ccc2=O)c(C)n1Cc1ccccc1` [compound 14]: the “activity in S1PR3 agonist assay” value on S1PR3 is “inactive”. Further, the negative-log EC50 (pEC50) on wild type S1PR2 (read-out: EC50, cAMP response) is 5.80; at S1PR2 [2] (Table 3, synthesized compounds), 6.32. For the same molecule, at S1PR2 [2] (cyanide group in place of the trifluoromethyl of 10), the increase in potency is recorded as 1.6 fold. Also, at S1PR2 [2] (Table 3), the Emax is 100%. Besides, the “activity in S1PR5 agonist assay” value at S1PR5 was “inactive”. Besides, the “activity in the CRE-bla counterscreen (in words)” value in test [1] is on record as “inactivity”. At S1PR1, the “activity in S1PR1 agonist assay” value is “inactive”. For the same molecule, at S1PR4, the “activity in S1PR4 agonist assay” value was “inactive”.
Regarding `CCCCCCCCCCCCC/C=C/[C@@H](O)[C@@H](N)COP(=O)(O)O` [S1P, Sphingosine 1-phosphate, reference compound], in test [3], the “cAMP response (in words)” value is recorded as “did not elicit a rise in luciferase activity”. Also, the “agonist efficacy (in words)” value on wild type S1PR2 was “full agonists”.
Take `Cc1nn(C)c2nc(NNC(=O)Nc3cc(Cl)nc(Cl)c3)cc(C(C)C)c12` [JTE-013]: the pKi on S1PR2 [4] was 7.70. Moreover, the pIC50 on S1PR2 [5] is 7.28.
